# Calls of active or inactive are those of the source. No cut-off for these calls is given here.
# Legend:
# [1] = biological target: T1, Hexokinase-4 (Homo sapiens) (UniProt P35557); test: Activation of His-tagged human recombinant liver glucokinase expressed in Escherichia coli BL21 (DE3) assessed as drug level required for half-maximal activation; assay type: single protein
# T1 sequence (whole entry): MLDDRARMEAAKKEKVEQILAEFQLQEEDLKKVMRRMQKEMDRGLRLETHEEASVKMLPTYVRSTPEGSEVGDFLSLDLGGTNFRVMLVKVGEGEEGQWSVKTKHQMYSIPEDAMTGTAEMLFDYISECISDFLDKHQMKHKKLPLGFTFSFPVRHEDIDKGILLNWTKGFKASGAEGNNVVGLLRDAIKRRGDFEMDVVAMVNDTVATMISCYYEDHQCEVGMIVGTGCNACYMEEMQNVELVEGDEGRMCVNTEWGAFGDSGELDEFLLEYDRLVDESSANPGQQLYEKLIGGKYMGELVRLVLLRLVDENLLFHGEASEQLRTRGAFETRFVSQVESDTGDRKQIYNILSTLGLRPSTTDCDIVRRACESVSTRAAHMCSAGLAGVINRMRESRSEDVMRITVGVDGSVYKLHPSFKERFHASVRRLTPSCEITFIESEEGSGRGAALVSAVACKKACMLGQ
# Outline: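 Recombinant human liver GK (aa 17-466), His-tagged, expressed in E. coli BL21 Star (DE3), nickel affinity purified, tag cleaved (GPGSM left), then anion exchange and gel filtration to >95%.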
# [2] = Metabolic stability in human liver microsomes assessed as half life; assay type: ADME, Microsome
# Outline: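 Compound incubated at 1 μM with human liver microsomes plus selected cofactors (NADPH, UDPGA); clearance followed at 4 time points as % test compound remaining, giving half-life.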
# Mus musculus [3] = test: Reduction in glucose excursion in C57BL/6 mouse at 50 mg/kg, po in water administered 30 mins before glucose challenge measured at 0.5 hr postdose by oral glucose tolerance test; assay type: functional, C57BL6; design: scale not given: the % may be the effect or the level left
# Outline: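 Normal C57BL6 mice dosed by oral gavage at 50 mg/kg, with water as vehicle. Oral glucose at 1 g/kg 30 min after dosing. Plasma glucose read by glucose meter at 0 h and at 0.5, 1, 2 and 4 h post-dose. Reported as % reduction from vehicle control at the stated time, with significance at p < 0.05 or the p-value given.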
# Mus musculus [4] = test: Reduction in glucose excursion in C57BL/6 mouse at 10 mg/kg, iv administered 30 mins before glucose challenge measured at 2 hrs postdose by oral glucose tolerance test; assay type: functional, C57BL6; design: scale not given: the % may be the effect or the level left
# Outline: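 Normal C57BL6 mice, compound given IV at 10 mg/kg. Oral glucose at 1 g/kg 30 min after dosing. Plasma glucose read by glucose meter at 0 h and at 0.5, 1, 2 and 4 h post-dose. Reported as % reduction from vehicle control at the stated time, with significance at p < 0.05 or the p-value given.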
# [5] = Permeability at 5 to 10 uM at pH 4, 6.8 and 8 by PAMPA; conditions: pH 4, 6.8, 8, 10 µM
# [6] = Cmax in C57BL/6 mouse plasma at 60 mg/kg; assay type: ADME, organism-based, C57BL6; design: dose 60 mg/kg
# Outline: (§1)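 Normal male-unspecified C57BL6 mice given a single 60 mg/kg dose; plasma, liver, pancreas and muscle sampled over 0-24 h, 3 animals with samples pooled for analysis; Cmax (μM) and AUC0-24h (μM*h) of parent drug reported.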
# [7] = Cmax in C57BL/6 mouse liver at 60 mg/kg; assay type: ADME, organism-based, C57BL6; design: dose 60 mg/kg; outline: as §1
# [8] = Cmax in C57BL/6 mouse pancreas at 60 mg/kg; assay type: ADME, organism-based, C57BL6; design: dose 60 mg/kg; outline: as §1
# [9] = Cmax in C57BL/6 mouse muscle at 60 mg/kg; assay type: ADME, organism-based, C57BL6, Muscle tissue; design: dose 60 mg/kg; outline: as §1
# [10] = AUC (0 to 24 hrs) in C57BL/6 mouse plasma at 60 mg/kg; assay type: ADME, organism-based, C57BL6; design: time < 24 hr, dose 60 mg/kg; outline: as §1
# [11] = AUC (0 to 24 hrs) in C57BL/6 mouse liver at 60 mg/kg; assay type: ADME, organism-based, C57BL6; design: time < 24 hr, dose 60 mg/kg; outline: as §1
# [12] = AUC (0 to 24 hrs) in C57BL/6 mouse pancreas at 60 mg/kg; assay type: ADME, organism-based, C57BL6; design: time < 24 hr, dose 60 mg/kg; outline: as §1
# [13] = AUC (0 to 24 hrs) in C57BL/6 mouse muscle at 60 mg/kg; assay type: ADME, organism-based, C57BL6, Muscle tissue; design: time < 24 hr, dose 60 mg/kg; outline: as §1
# Mus musculus [14] = test: Antidiabetic activity in po dosed high fat diet-induced obese C57BL/6 type 2 diabetes mouse model assessed as decrease in glucose excursion administered QD for 4 weeks by intravenous glucose tolerance test; assay type: functional, organism-based; conditions: C57BL6
# Outline: (§2)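 Male C57BL6 mice kept on high fat diet dosed orally once daily with vehicle (dH2O) or compound at 30 to 100 mg/kg. Intravenous glucose tolerance test then run; plasma glucose excursion and plasma insulin AUC (0-120 min) calculated; n = 8 mice/group, mean ± SEM, p < 0.05 vs vehicle.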
# Mus musculus [15] = test: Antidiabetic activity in high fat diet-induced obese C57BL/6 type 2 diabetes mouse model assessed as increase in plasma insulin AUC at 30 mg/kg, po administered QD for 4 weeks by intravenous glucose tolerance test; assay type: functional, organism-based; design: dose 30 mg/kg; conditions: C57BL6; outline: as §2
# Mus musculus [16] = test: Antidiabetic activity in high fat diet-induced obese C57BL/6 type 2 diabetes mouse model assessed as increase in plasma insulin AUC at 100 mg/kg, po administered QD for 4 weeks by intravenous glucose tolerance test; assay type: functional, organism-based; design: dose 100 mg/kg; conditions: C57BL6; outline: as §2
# Mus musculus [17] = test: Antidiabetic activity in high fat diet-induced obese C57BL/6 type 2 diabetes mouse model assessed as improvement of insulin sensitivity at 30 to 100 mg/kg, po administered QD for 4 weeks by intravenous glucose tolerance test; assay type: functional, organism-based; conditions: C57BL6; outline: as §2
# Mus musculus [18] = test: Antidiabetic activity in high fat diet-induced obese C57BL/6 type 2 diabetes mouse model assessed as improvement of glucose uptake at 30 to 100 mg/kg, po administered QD for 4 weeks by intravenous glucose tolerance test; assay type: functional, organism-based; conditions: C57BL6; outline: as §2
# Mus musculus [19] = test: Antidiabetic activity in high fat diet-induced obese C57BL/6 type 2 diabetes mouse model assessed as reduction of glucose output from liver at 30 to 100 mg/kg, po administered QD for 4 weeks by intravenous glucose tolerance test; assay type: functional, organism-based; conditions: C57BL6; outline: as §2
SMILES,Activity [1] [nM],half-life [2] [min],Activity (Mus musculus [3]) [%],Activity (Mus musculus [4]) [%],logPm [5],Cmax [6] [µM],Cmax [7] [µM],Cmax [8] [µM],Cmax [9] [µM],AUC(0-t) at 24 h [10] [µM·h],AUC(0-t) at 24 h [11] [µM·h],AUC(0-t) at 24 h [12] [µM·h],AUC(0-t) at 24 h [13] [µM·h],Activity (Mus musculus [14]),Activity (Mus musculus [15]),Activity (Mus musculus [16]),Activity (Mus musculus [17]),Activity (Mus musculus [18]),Activity (Mus musculus [19])
COc1ccc2nc(NC(=O)C(CC3CCCC3)c3ccc(S(=O)(=O)N4CCNCC4)cc3)sc2n1.Cl (stereo not given),50,< 1.5,22,26,-4.9,,,,,,,,,,,,,,
COc1ccc2nc(NC(=O)[C@H](CC3CCCC3)c3ccc(S(=O)(=O)N4CCN(C)CC4)cc3)sc2n1,23,,,,,4.3,44.5,218,34.6,52.4,511,3230,167,Dose-dependent effect,inactive,inactive,Active,Active,Active
